From ChEMBL document CHEMBL4732167, “Structure based design, synthesis, and biological evaluation of imidazole derivatives targeting dihydropteroate synthase enzyme” (Bioorg Med Chem Lett, 2021) come the findings set out here.

The nature of test [1]: Antioxidant activity assessed as DPPH radical scavenging activity at 25 ug/ml (reference value: 22 to 40.2 %). It is filed as functional. The settings on record: dose 25.0 µg/ml. In outline:
(§1)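 DPPH radical scavenging was measured at 0, 25, 50, 75 and 100 µg/ml of each compound. Ascorbic acid was the reference.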
A general note: DPPH is a stable violet radical that fades when it is reduced.

A short description of test [2]: Antioxidant activity assessed as DPPH radical scavenging activity at 50 ug/ml (reference value: 22 to 40.2 %). It is filed as functional. The settings on record: dose 50.0 µg/ml. In outline:
as §1

A short description of test [3]: Antioxidant activity assessed as DPPH radical scavenging activity at 75 ug/ml (reference value: 22 to 40.2 %). The settings on record: dose 75.0 µg/ml. It is filed as functional. The essentials: as §1
Test [4] can be described thus: Antioxidant activity assessed as DPPH radical scavenging activity at 100 ug/ml (reference value: 22 to 40.2 %). The test is classed as functional. As to conditions: dose 100.0 µg/ml. In outline: as §1
Test [5] is described as follows: Antioxidant activity assessed as nitric oxide radical scavenging activity at 25 ug/ml (reference value: 25.8 to 41.6 %). It is filed as functional. The settings on record: dose 25.0 µg/ml. The essentials: (§2)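 Nitric oxide radical scavenging was tested at 0, 25, 50, 75 and 100 µg/ml of compound.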
Test [6] can be described thus: Antioxidant activity assessed as nitric oxide radical scavenging activity at 50 ug/ml (reference value: 25.8 to 41.6 %). The test is classed as functional. As to conditions: dose 50.0 µg/ml. In outline: as §2
The nature of test [7]: Antioxidant activity assessed as nitric oxide radical scavenging activity at 75 ug/ml (reference value: 25.8 to 41.6 %). The test is classed as functional. As to conditions: dose 75.0 µg/ml. In outline:
as §2

Test [8] is described as follows: Antioxidant activity assessed as nitric oxide radical scavenging activity at 100 ug/ml (reference value: 25.8 to 41.6 %). It is filed as functional. As to conditions: dose 100.0 µg/ml. In outline: as §2
Test [9] is described as follows: Antioxidant activity assessed as hydrogen peroxide radical scavenging activity at 25 ug/ml (reference value: 23.6 to 43.1 %). It is filed as functional. As to conditions: dose 25.0 µg/ml. The essentials: (§3)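 Hydrogen peroxide scavenging was measured across a compound series of 0, 25, 50, 75 and 100 µg/ml.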
Test [10] in a line: Antioxidant activity assessed as hydrogen peroxide radical scavenging activity at 50 ug/ml (reference value: 23.6 to 43.1 %). The settings on record: dose 50.0 µg/ml. It is filed as functional. In outline: as §3
Test [11] is described as follows: Antioxidant activity assessed as hydrogen peroxide radical scavenging activity at 75 ug/ml (reference value: 23.6 to 43.1 %). The test is classed as functional. As to conditions: dose 75.0 µg/ml. In outline:
as §3

Test [12] can be described thus: Antioxidant activity assessed as hydrogen peroxide radical scavenging activity at 100 ug/ml (reference value: 23.6 to 43.1 %). The settings on record: dose 100.0 µg/ml. The test is classed as functional. In outline: as §3
Test [13] can be described thus: Antioxidant activity assessed as DPPH radical scavenging activity at 100 dilution. The test is classed as functional.
Test [14] relates to Staphylococcus aureus. The test can be described thus: Antibacterial activity against Staphylococcus aureus MTCC 96 assessed as bacterial growth inhibition. The test is classed as functional.
A further test has as its system Escherichia coli. The test can be described thus: Antibacterial activity against Escherichia coli MTCC 443 assessed as bacterial growth inhibition. It is filed as functional.
Another test has as its system Pseudomonas aeruginosa. As to the kind of experiment: Antibacterial activity against Pseudomonas aeruginosa MTCC 1688 assessed as bacterial growth inhibition. It is filed as functional.
Another test deals with Aspergillus niger. As to the kind of experiment: Antifungal activity against Aspergillus niger MTCC 282 assessed as fungal growth inhibition. It is filed as functional.
The subject of a further test is Candida albicans. As to the kind of experiment: Antifungal activity against Candida albicans MTCC 227 assessed as fungal growth inhibition. It is filed as functional.
The next test has as its system Streptococcus pyogenes. As to the kind of experiment: Antibacterial activity against Streptococcus pyogenes MTCC 442 assessed as bacterial growth inhibition. It is filed as functional.
The subject of a further test is Aspergillus clavatus. As to the kind of experiment: Antifungal activity against Aspergillus clavatus MTCC 1323 assessed as fungal growth inhibition. It is filed as functional.
Test [15] has as its system Mycobacterium tuberculosis. The test can be described thus: Antibacterial activity against Mycobacterium tuberculosis H37Rv assessed as bacterial growth inhibition. The test is classed as functional.
The next test concerns Plasmodium falciparum. The test can be described thus: Antimalarial activity against Plasmodium falciparum assessed as parasite growth inhibition. It is filed as functional, organism-based.
The subject of a further test is Bacteria. The test can be described thus: Antibacterial activity against ESBL-producing bacteria assessed as bacterial growth inhibition. It is filed as functional. In outline: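 Values are minimum inhibitory concentrations (MIC) in µg/mL, determined at an outside microbiology laboratory.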
The test system of another test is Enterococcus. The test can be described thus: Antibacterial activity against vancomycin-resistant Enterococcus assessed as inhibition of bacterial growth. The test is classed as functional. The essentials: (§4)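 Growth inhibition of the drug-resistant strain was read out as the minimum inhibitory concentration (MIC), reported in µg/mL. The same protocol was also run on an ESBL strain.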

Test [16] has as its system Staphylococcus aureus. As to the kind of experiment: Antibacterial activity against methicillin-resistant Staphylococcus aureus assessed as inhibition of bacterial growth. It is filed as functional. In outline:
as §4

A word on the MIC: it is the lowest concentration found to suppress growth. For orientation: MFC means the lowest tested concentration that kills the fungus rather than only halting it. For orientation: IC50 means the concentration that gives 50% inhibition.

Values after ≈ are worked out from the molar mass of the structure shown.

Take `O=C1O[C@H]([C@@H](O)CO)C(O)=C1O`: the Activity in test [1] came out at 75.1%; in test [2], 80.6%; in test [3], 89%; in test [4], 91.7%; in test [5], 75.1%; in test [6], 80.6%. Besides, the Activity in test [7] came to 89%; in test [8], 91.7%; in test [9], 75.1%; in [10], 80.6%; in test [11], 89%; in test [12] it was 91.7%. In test [13], the Activity stood at 91.7%.
As for `CC(=O)c1c(C)nc(SCC(=O)Nc2ccc(OC(=O)c3ccco3)cc2)n1-c1ccc(Br)cc1`, the MIC amounted to 100 µg/mL (≈ 180 µM) in the test on Staphylococcus aureus [14]; 100 µg/mL (≈ 180 µM) with Escherichia coli; 250 µg/mL (≈ 451 µM) in the test on Pseudomonas aeruginosa; 250 µg/mL (≈ 451 µM) in the test with Streptococcus pyogenes; 25 µg/mL (≈ 45.1 µM) in test [15]; 250 µg/mL (≈ 451 µM) in the test on Bacteria. Further, the results for the MIC in the test with Enterococcus and in the test on Staphylococcus aureus [16] were 250 µg/mL (≈ 451 µM) and 100 µg/mL (≈ 180 µM), respectively. For the same compound, the figures for the MFC in the test on Aspergillus niger, with Candida albicans and in the test with Aspergillus clavatus were 500 µg/mL (≈ 902 µM), 1000 µg/mL (≈ 1800 µM) and 500 µg/mL (≈ 902 µM), respectively. The IC50 with Plasmodium falciparum stood at 1.18 µg/mL (≈ 2.13 µM). In addition, the Activity in test [1] was 43.2%; in test [2] it was 57.1%; in [3], 64.8%; in test [4] it was 88.7%; in test [5], 49.3%; in test [6] it was 65.3%. Besides, the Activity in test [7] is 75.8%; in test [8] it was 86.7%; in test [9], 51.7%; in test [10], 68.7%; in test [11], 79%; in test [12], 86.5%.
As to `CC(=O)c1c(C)nc(SCC(=O)Nc2ccc(OC(=O)c3ccco3)cc2)n1-c1ccc(F)cc1`, the MIC is 500 µg/mL (≈ 1010 µM) in the test on Staphylococcus aureus [14]; 100 µg/mL (≈ 203 µM) in the test with Escherichia coli; 250 µg/mL (≈ 507 µM) in the test with Pseudomonas aeruginosa; 250 µg/mL (≈ 507 µM) in the test on Streptococcus pyogenes; 250 µg/mL (≈ 507 µM) in test [15]; 125 µg/mL (≈ 253 µM) in the test on Bacteria. In addition, the MIC with Enterococcus amounted to 500 µg/mL (≈ 1010 µM); in the test on Staphylococcus aureus [16] it was 1000 µg/mL (≈ 2030 µM). Moreover, the minimum fungicidal concentration (MFC) in the test with Aspergillus niger, with Candida albicans and with Aspergillus clavatus was 500 µg/mL (≈ 1010 µM) in each case. Further, the IC50 in the test on Plasmodium falciparum turned out to be 0.36 µg/mL (≈ 0.729 µM). Besides, the Activity was 34.6% in [1]; 48.2% in test [2]; 66.7% in [3]; 82.1% in [4]; 45.2% in test [5]; 67.4% in test [6]. Besides, the Activity amounted to 79.6% in [7]; 81.7% in test [8]; 55.9% in test [9]; 64.8% in [10]; 76.5% in test [11]; 85.1% in test [12].
For the compound `COc1ccc(-n2c(SCC(=O)Nc3ccc(OCc4ccc(F)cc4)cc3)nc(C)c2C(C)=O)cc1`, the MIC in the test on Staphylococcus aureus [14] was 100 µg/mL (≈ 192 µM); in the test with Escherichia coli, 12.5 µg/mL (≈ 24.1 µM); in the test with Pseudomonas aeruginosa it was 25 µg/mL (≈ 48.1 µM); in the test on Streptococcus pyogenes it was 100 µg/mL (≈ 192 µM); in test [15], 50 µg/mL (≈ 96.2 µM); with Bacteria it was 25 µg/mL (≈ 48.1 µM). In addition, the MIC in the test with Enterococcus stood at 100 µg/mL (≈ 192 µM); in the test on Staphylococcus aureus [16], 125 µg/mL (≈ 241 µM). Further, the MFC in the test on Aspergillus niger, in the test on Candida albicans and in the test on Aspergillus clavatus was 500 µg/mL (≈ 962 µM) in each case. For the same compound, the IC50 in the test with Plasmodium falciparum turned out to be 1.4 µg/mL (≈ 2.69 µM). Also, the Activity in test [1] turned out to be 31.6%; in test [2], 54.2%; in test [3] it was 67.2%; in test [4] it was 84.3%; in test [5] it was 45.8%; in test [6] it was 63.4%. Moreover, the Activity in test [7] amounted to 81.4%; in test [8], 90.5%; in [9] it was 54%; in test [10] it was 68.1%; in test [11], 79.8%; in test [12], 84.3%.
